These results are taken from ChEMBL document CHEMBL4196168 (J Med Chem, 2018).

The term Kd denotes the free concentration of one partner at which half of the binding sites on the other are occupied at equilibrium, for simple one-to-one binding. Low readings indicate a tighter complex, high ones a looser complex. Broadly, the Cmax is the highest concentration seen after dosing.

Molecules are shown by their SMILES. Active and inactive are the calls of the source. The calls are words filed in the database; no cut-off is given here.

For data set [1], the target named is T1, Transthyretin (Canis lupus familiaris) (UniProt A0A8I3NFK0). The experiment in a line: Binding affinity to transthyretin in dog serum assessed as protein stabilization at 10 uM by Western blot. The essentials:
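Pooled dog serum with compound (10 μM) or DMSO acidified in acetate buffer pH 4.0 for 0 and 72 h, glutaraldehyde crosslinked, SDS-PAGE, immunoblotted with anti-TTR antiserum (1:2,000); tetramer band intensity expressed relative to DMSO control at 0 hr; mean ± SD, n = 3.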
On the technique in general: In western blotting, separated proteins are transferred to a membrane and probed.

Data set [2] has as its target T2, Albumin (Homo sapiens, UniProt P02768). The experiment in a line: Binding affinity to human serum albumin by ITC method. It counts as ADME.
Data set [3] concerns the target T2, Albumin. Description: Binding affinity to human serum albumin assessed as compound level bound to protein at 30 uM measured immediately after gel filtration. It counts as ADME. To be noted: isolated protein. The essentials:
(§1)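 Compound (30 μM) preincubated 1 hr at 37 °C with purified human serum albumin (600 μM) in 10 mM sodium phosphate, 100 mM KCl, 1 mM EDTA, pH 7.6; gel filtration, then dialysis against buffer 24 hr at room temperature; albumin-bound compound quantified by HPLC at time zero and after dialysis; mean ± SD, n = 3.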
On the technique in general: SEC sorts molecules by how far they enter the pores of the column.

Data set [4] deals with T2, Albumin. Description: Binding affinity to human serum albumin assessed as compound level bound to protein at 30 uM measured 124 hrs after dialysis. To be noted: isolated protein, 24 h, in the assay text read “24 hrs” for “124 hrs”. It counts as ADME. The essentials: as §1
In data set [5] the target is T1, Transthyretin (Canis lupus familiaris). Description: Binding affinity to transthyretin in dog serum assessed as protein occupancy at 10 uM by fluorescent probe exclusion assay. The essentials:
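Pooled commercial beagle dog serum (TTR 4.6 μM) with compound (10 μM, from DMSO stock) and FPE probe (final 3.6 μM); fluorescence ex 328/em 384 nm read for 6 hr at rt; % occupancy at 3 hr versus probe-alone DMSO control; mean ± SD, n = 4.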

The subject of data set [6] is Canis familiaris. The experiment in a line: In-vivo binding affinity to transthyretin in beagle dog serum assessed as protein occupancy at 50 to 200 mg/kg/day dosed daily via oral gavage for 7 days by fluorescent probe exclusion assay. It counts as functional, organism-based. To be noted: Canis lupus familiaris. The essentials:
(§2)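 Male and female beagle dogs gavaged daily 7 days with vehicle (6M/6F) or compound in 0.5% methylcellulose at 50 (2M/2F), 100 (2M/2F) or 200 mg/kg (6M/6F); jugular serum taken pre-dose day 1, pre-dose day 7 and 1 hr post-dose day 7; TTR occupancy by serum FPE assay, read at 3 hr.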

The subject of data set [7] is Canis familiaris. Description: In-vivo binding affinity to transthyretin in beagle dog serum assessed as protein occupancy measured on day 7 at 50 to 200 mg/kg/day dosed daily via oral gavage for 7 days by fluorescent probe exclusion assay. It counts as functional, Canis lupus familiaris. The essentials: as §2
The test system of data set [8] is Canis familiaris. The experiment in a line: In-vivo binding affinity to transthyretin in beagle dog serum assessed as protein occupancy measured at 1 hr post dose on day 7 at 50 to 200 mg/kg/day dosed daily via oral gavage for 7 days by fluorescent probe exclusion assay. It counts as functional, Canis lupus familiaris. The essentials: as §2
In data set [9] the test system is Canis familiaris. Description: In-vivo binding affinity to transthyretin in beagle dog serum assessed as protein occupancy 20 mg/kg/day […] dosed as single administration via oral gavage. It counts as functional, organism-based. The settings on record: Canis lupus familiaris. The essentials: (§3)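 Beagle dogs (2M/2F per group) received one oral gavage dose of 5 or 20 mg/kg in 0.5% methylcellulose; serum collected pre-dose and at 2, 4, 6, 8, 12, 24 hr; compound level by LCMS and TTR occupancy by FPE assay in serum (probe plus DMSO added).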

Data set [10] concerns Canis familiaris. The experiment in a line: In-vivo binding affinity to transthyretin in beagle dog serum assessed as protein occupancy 5 mg/kg/day […] dosed as single administration via oral gavage. It counts as functional, organism-based. To be noted: Canis lupus familiaris. The essentials:
as §3

Data set [11] deals with Transthyretin (Homo sapiens) (UniProt P02766). The experiment in a line: Binding affinity to transthyretin (unknown origin) assessed as free enthalpy changes by ITC method. In general terms: ITC needs no label: the signal is the heat of the interaction.
For data set [12] the target is unchanged. Description: Binding affinity to transthyretin (unknown origin) assessed as free TdeltaS changes by ITC method.
The target is the same in data set [13]. Description: Binding affinity to transthyretin (unknown origin) in pH 7.4 PBS buffer assessed as protein occupancy at 1:1 compound to TTR ratio by fluorescent probe exclusion assay.
The nature of data set [14]: Cmax in human at 250 mg bid. It counts as ADME, organism-based. On the set-up: dose 250 mg. To be noted: in vivo.
For data set [15], the target named is Transthyretin (Homo sapiens) (UniProt P02766). The settings on record: 20 uM.
Data set [16] shares this target. Description: Binding affinity to transthyretin (unknown origin) assessed as free energy changes by ITC method.
The target is the same in data set [17]. Description: Binding affinity to transthyretin in human serum assessed as protein stabilization at 2:1 compound to TTR ratio after 72 hrs by Western blot.
Data set [18] has the same target. Description: Binding affinity to transthyretin in human serum assessed as protein occupancy at 2:1 compound to TTR ratio by fluorescent probe exclusion assay.
Data set [19] concerns the target T2, Albumin. The experiment in a line: Binding affinity to human serum albumin. It counts as ADME.
Data set [20] can be described thus: Cmax in human at 80 mg qd. It counts as ADME, organism-based. On the set-up: dose 80 mg. The settings on record: in vivo.
Data set [21] deals with Transthyretin (Homo sapiens) (UniProt P02766). To be noted: 10 uM.
For data set [22] the target is unchanged. To be noted: 10 uM. This is another data set of the same source.
Data set [23] shares this target. To be noted: 10 uM. The source holds these as a separate data set.
For data set [24] the target is unchanged. To be noted: 10 uM. This is another data set of the same source.
Data set [25] shares this target. The settings on record: 10 uM. The source holds these as a separate data set.
Data set [26] has the same target. The experiment in a line: Binding affinity to transthyretin (unknown origin) in human serum assessed as protein occupancy at 200 uM by fluorescent probe exclusion assay.

T2 sequence (P02768 whole entry): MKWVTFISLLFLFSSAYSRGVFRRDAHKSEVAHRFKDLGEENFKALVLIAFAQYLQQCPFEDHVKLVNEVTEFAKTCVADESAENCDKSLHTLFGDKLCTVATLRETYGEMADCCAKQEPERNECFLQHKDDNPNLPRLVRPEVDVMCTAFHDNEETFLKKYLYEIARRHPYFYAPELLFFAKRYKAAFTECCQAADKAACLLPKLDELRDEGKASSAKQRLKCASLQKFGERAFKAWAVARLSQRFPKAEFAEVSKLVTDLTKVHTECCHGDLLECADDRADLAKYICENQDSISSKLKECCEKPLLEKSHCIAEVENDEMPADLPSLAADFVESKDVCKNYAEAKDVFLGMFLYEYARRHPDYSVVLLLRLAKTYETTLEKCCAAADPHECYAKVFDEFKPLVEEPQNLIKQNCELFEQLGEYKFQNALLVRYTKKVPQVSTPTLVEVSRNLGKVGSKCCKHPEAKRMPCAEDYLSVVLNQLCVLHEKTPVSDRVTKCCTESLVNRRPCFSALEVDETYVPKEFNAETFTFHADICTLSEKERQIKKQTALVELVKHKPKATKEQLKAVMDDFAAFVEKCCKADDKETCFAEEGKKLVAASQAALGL

As to `Cc1n[nH]c(C)c1CCCOc1cc(C(=O)O)ccc1F` [ACORAMIDIS], the result (in data set [1]; in data set [5]; with Canis familiaris [9]; in the data set with Canis familiaris [10]) was Active. The compound further displayed a Kd at Albumin [2] of 8 µM. Also, the PB on Albumin [3] was 18.3 µM; on Albumin [4] it was 7.8 µM. Moreover, the Activity result in the data set on Canis familiaris [6] is “Dose-dependent effect”. Further, the Occ in the data set with Canis familiaris [7] is 81 - 94%; in the data set with Canis familiaris [8], over 97%.
In the case of `O=C(O)c1cc(-c2ccc(F)cc2F)ccc1O` [DIFLUNISAL], the deltaH in [11] is -8.38 kcal/mol. In addition, in data set [12], the TdeltaS was 0.34 kcal/mol. Also, the Occ was 28.7% in data set [13] and 65% in [15]. This compound also had a Cmax in data set [14] of 200 µM.
Take `Cc1nn(C)c(C)c1CCCOc1cc(C(=O)O)ccc1F`: the deltaG in data set [16] is -9 kcal/mol. Further, the deltaH in data set [11] was -4.73 kcal/mol. Also, in data set [12], the TdeltaS stood at 4.27 kcal/mol. The Occ in [13] was 29.7%; in data set [18] it was 43%. Further, in [17], the Activity stood at 32.1%.
Consider `O=C(O)c1ccc2nc(-c3cc(Cl)cc(Cl)c3)oc2c1`, for which the outcome in [1] and in data set [5] was Active. The compound further displayed a Kd on Albumin [19] of 2.5 µM. Besides, the deltaH in data set [11] was -5 kcal/mol. For the same compound, the TdeltaS in [12] was 6.39 kcal/mol. In addition, the Occ was determined as 49.9% in [13]; 68.2% in [21]; 41.5% in [22]; 65% in [26]; 49% in [18]. Also, the Activity in data set [17] came to 41.5%. This compound also registered a Cmax in data set [20] of 20 µM. For the same compound, the figures for the PB on Albumin [3] and at Albumin [4] were 24.1 µM and 18.8 µM, respectively. Besides, the Occ result in [23], in [24] and in data set [25] was “Active” each time.
As to `Cc1n[nH]c(C)c1CCCOc1cc(C(=O)O)ccc1I`, in data set [16], the deltaG is -9.61 kcal/mol. Besides, the deltaH in [11] is -9.82 kcal/mol. For the same compound, the TdeltaS in data set [12] was -0.21 kcal/mol. In addition, the Occ in data set [13] was determined as 58.3%; in data set [18], 75.9%. In addition, in data set [17], the Activity was found to be 86.7%.
Take `COC(=O)c1ccc(F)c(OCCCc2c(C)n[nH]c2C)c1`: the deltaG in data set [16] is -8.99 kcal/mol. In data set [11], the deltaH was -6.49 kcal/mol. Besides, the TdeltaS in [12] came out at 2.5 kcal/mol. Also, the values for the Occ in data set [13] and in [18] were 38.5% and 63.2%, respectively. Further, the Activity in [17] came out at 70.4%.
As for `CCc1n[nH]c(CC)c1CCCOc1cc(C(=O)O)ccc1F`, in data set [16], the deltaG is -8.1 kcal/mol. Also, the deltaH in data set [11] is -2.1 kcal/mol. Further, the TdeltaS in data set [12] was found to be 6 kcal/mol. Besides, the Occ in [13] turned out to be 17.2%; in data set [18], 20.8%. For the same compound, the Activity in data set [17] turned out to be 23.2%.
